Reference: ChEMBL document CHEMBL3588793, “Small molecule inhibitors of HIVgp41 N-heptad repeat trimer formation” (Bioorg Med Chem Lett, 2015)
pIC50: −log10 of the molar value. Active and inactive are the calls of the source. No cut-off for these calls is given here.

Columns and labels:
[1] = system: HL2/3; assay: Inhibition of HIV gp41 activity assessed as inhibition of TZM-bl and HL2/3 cell fusion at 100 uM after 6 hrs by luciferase reporter assay; assay type: cell-based; details: Human immunodeficiency virus
In short: (§1)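 TZM-bl target cells (2.5×10^4/well) were seeded; 24 h later HL2/3 effector cells (5.0×10^4/well, […]) were added together with compound diluted in DMSO to a final 100 µM. After 6 h, Tat-driven LTR-luciferase luminescence (fusion) and cell viability were read in a combined reporter/viability kit. Six replicates; ANOVA with Tukey post hoc test against untreated co-culture.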

[2] = Inhibition of HIVgp41 activity assessed as inhibition of TZM-bl and HL2/3 cell fusion after 6 hrs by luciferase reporter assay; assay type: cell-based; details: Human immunodeficiency virus 1, HL2/3, 6 h
In short: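 Dose-response runs of the TZM-bl/HL2/3 co-culture luciferase fusion assay over a range of concentrations. Viability signal was scaled to the maximal signal (fraction of maximal proliferation). Each well's fusion luminescence was divided by that fraction, background was subtracted, and values were normalized to fraction of maximal effect. IC50 was taken from curve fitting.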

[3] = system: Human immunodeficiency virus; assay: Inhibition of HIVgp41 activity assessed as fluorescence intensity at 800 uM by FRET assay relative to 40 uM bithionol
[4] = Cytotoxicity against human TZM-bl cells at 100 uM; assay type: cell-based; in short: as §1
[5] = Cytotoxicity against human HL2/3 cells at 100 uM; assay type: cell-based; details: hl2/3, 100 µM; in short: as §1

| pIC50 [2] | Activity [3] | Structure (SMILES) | Activity [1] | Activity [4] | Activity [5] |
| --- | --- | --- | --- | --- | --- |
| 4.23 | inactive | COc1ccc(-c2cc(C(=O)NCc3ccc(Cl)cc3)n[nH]2)cc1S(=O)(=O)N1CCOCC1 | Active | Non-toxic | Non-toxic |
| 4.25 | inactive | CCn1c(SCC(=O)N/N=C/c2cccc(Oc3ccccc3)c2)nnc1-c1ccc(OC)cc1 | Active | Non-toxic | Non-toxic |
